Bioassay records (PubChem BioAssay)
Rows were chosen to be rich in hits. Some 5.7% of all compounds tested hit in one or more screens of this group.
Calb FLC = C. albicans growth inhibition with fluconazole, primary screen, CaCi-2 strain, Alamar Blue fluorescence; C. albicans CaCi-2 (fluconazole-resistant clinical isolate) + fluconazole, 48 h; growth inhibition, % (concentration not given with the values); 300,000 tested, 0.57% active; AID 1979, 2009;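 active = growth inhibition above about 58% in most replicates, limit read from the data, passing the limit was not always enough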;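 also: all wells also contain fluconazole at 8 µg/ml as a sub-toxic cotreatment; 0% = median of DMSO wells and 100% = median of geldanamycin control wells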
SKKanGAS inh = S. pyogenes SKKanGAS growth inhibitors in kanamycin, primary screen, streptokinase expression inhibitor project, SKKanGAS strain, BacTiter-Glo luminescence. AID 1662, 2009. inhibition, % at 7.5 µM. 300,000 tested, 1.3% active. 6 h;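 active = mean replicate score, as percent of positive control median, at least 50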;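 also: strain carries kanamycin resistance gene driven by streptokinase promoter and grows in 40 µg/ml kanamycin; loss of luminescence reflects streptokinase promoter inhibition or plain growth inhibition; 0% = median of DMSO wells and 100% = positive control at its reference dose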
Mdm2 MdmX PPI = inhibitors of human Mdm2-MdmX association, primary screen, cell-based, luminescence, split luciferase, SaOS-2, uHTS. Protein Mdm4 (Homo sapiens) + E3 ubiquitin-protein ligase Mdm2 (Homo sapiens), …. SaOS-2 split-luciferase Mdm2/MdmX complementation. inhibition, % at 8 µM. 330,000 tested, 3% active. AID 485346, 2010;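 active = inhibition of at least 50% at 8 µM in the primary screen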
Target sequence (O15151 whole entry, looked up): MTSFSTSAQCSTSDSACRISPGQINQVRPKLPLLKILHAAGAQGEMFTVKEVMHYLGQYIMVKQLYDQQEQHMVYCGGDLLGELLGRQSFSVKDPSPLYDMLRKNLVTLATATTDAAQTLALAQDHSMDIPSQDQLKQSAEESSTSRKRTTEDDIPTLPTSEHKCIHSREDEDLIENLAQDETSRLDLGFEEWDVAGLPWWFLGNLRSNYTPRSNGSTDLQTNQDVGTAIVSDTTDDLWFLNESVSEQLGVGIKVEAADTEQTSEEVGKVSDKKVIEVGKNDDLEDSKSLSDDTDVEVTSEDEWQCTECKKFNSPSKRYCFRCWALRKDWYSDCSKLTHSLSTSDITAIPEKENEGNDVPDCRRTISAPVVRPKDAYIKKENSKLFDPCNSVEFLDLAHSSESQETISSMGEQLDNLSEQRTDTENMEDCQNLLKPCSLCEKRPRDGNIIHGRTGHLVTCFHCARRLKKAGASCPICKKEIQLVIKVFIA
Target sequence (Q00987 whole entry, looked up): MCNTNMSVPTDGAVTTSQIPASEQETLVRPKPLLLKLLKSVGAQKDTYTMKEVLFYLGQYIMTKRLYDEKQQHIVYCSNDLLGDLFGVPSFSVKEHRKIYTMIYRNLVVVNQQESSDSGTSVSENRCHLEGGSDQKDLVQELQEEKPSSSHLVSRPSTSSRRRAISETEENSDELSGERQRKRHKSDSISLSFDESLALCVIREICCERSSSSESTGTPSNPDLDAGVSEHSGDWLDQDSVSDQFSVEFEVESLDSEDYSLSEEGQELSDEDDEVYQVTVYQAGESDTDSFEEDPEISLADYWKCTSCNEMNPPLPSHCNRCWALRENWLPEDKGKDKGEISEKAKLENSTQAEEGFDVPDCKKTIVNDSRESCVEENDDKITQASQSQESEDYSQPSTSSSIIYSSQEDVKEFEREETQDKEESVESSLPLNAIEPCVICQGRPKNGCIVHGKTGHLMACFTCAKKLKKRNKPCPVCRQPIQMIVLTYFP
Beta apoptosis = inhibitors of cytokine-induced beta cell apoptosis, primary screen, luminescence; INS-1E cytokine-induced death, ATP luminescence, 48 h; percent of positive-control rescue, neutral wells zero; 300,000 tested, 0.8% active; protection from apoptosis, % (test concentration not listed);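 active = Every replicate reaches about 75%, or at least half do and their mean reaches it too, limit read from the data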;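 also: 0% = cytokine-treated negative control wells and 100% = positive control rescue; higher means more ATP so stronger rescue from cytokine killing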
CSC inhib = cancer stem cell viability inhibitors, primary screen, luminescence | inhibition, % at 7.5 µM | cancer stem cell-like cells viability | 300,000 tested, 1.1% active | AID 2717, 2010; in the data active = inhibition above about 75%; tested in HMLE shEcad cells
T cruzi inh = inhibitors of intracellular T. cruzi growth, primary screen, luminescence, NIH3T3 host cells; T. cruzi beta-gal in NIH3T3, 90 h; inhibition, % (concentration not given with the values); 300,000 tested, 1.4% active; AID 1885, 2009;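 active = mean inhibition across valid replicates above about 55%, limit read from the data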;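 also: signal also drops with host cell toxicity which is not excluded here; 0% = plate median of DMSO wells and 100% = zero luminescence signal; higher percent means less beta-gal luminescence so fewer parasites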
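compound dosing = single 50 nL compound addition per well in DMSO | material = NIH/3T3 host cells with β-galactosidase reporter T. cruzi | input = 5,000 host fibroblasts per well | timing = ≥90 h infection period, 3 h prior cell attachment | read-out basis = percent inhibition of parasite-derived β-gal signal | detection = GalScreen β-gal luminescence, detergent lysis, 60 min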
Mdm2-MdmX conf = Mdm2-MdmX complex disruptors, retested hits, confirmation, luminescence, single concentration; shares compounds with Mdm2 MdmX PPI; Mdm2-MdmX binding, luminescent assay; inhibition, % at 8 µM; 10,000 tested, 55% active; in the data active = inhibition above about 40%
FLuc counter = full-length luciferase signal inhibition, confirmation, counter-screen for Mdm2/MdmX interaction inhibitor project, cell-based, single concentration, SaOS-2. shares compounds with Mdm2 MdmX PPI. SaOS-2 full-length luciferase counterscreen, luminescence. inhibition, % at 8 µM. 6,200 tested, 77% active. AID 504607, 2011;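 active = mean inhibition at 8 µM reaching about 37%, which flags the compound as non-specific, limit read from the data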;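 also: p53-null SaOS-2 cells with luciferase driven by a doxycycline-inducible promoter; compound on cells about two nights before reading with doxycycline added after day one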
Starred values were filed as active, the others as inactive; ! = not confirmed by another sample.

C=CCNC(=S)N/N=C(\C)c1ccccn1 was read as Calb FLC 115.1*, SKKanGAS inh 81.1*, Mdm2 MdmX PPI 91.4*, Beta apoptosis 93.4*, CSC inhib 113.6*, T cruzi inh 53.8, Mdm2-MdmX conf 63.8* and FLuc counter 31.6.
`O=C(c1ccc(NS(=O)(=O)c2ccc(F)cc2)cc1)N1CCCCCC1` gave Calb FLC -6.6, SKKanGAS inh -0.7, Mdm2 MdmX PPI 13.3, Beta apoptosis 3.8, CSC inhib -11.4 and T cruzi inh 2.6.
Screening CCn1ncc(Cl)c1C(=O)Nc1ccc2c(c1)CCC2 returned Calb FLC 9.1, SKKanGAS inh 2.1, Mdm2 MdmX PPI 32.0, CSC inhib -3.2 and T cruzi inh 0.6.
Screening CN1C2CCC1/C(=C\c1ccccc1)C(=O)/C2=C\c1ccccc1 returned Calb FLC 16.9, SKKanGAS inh 12.3, Mdm2 MdmX PPI 94.9*, Beta apoptosis -21.8, CSC inhib 92.3*, T cruzi inh 21.2, Mdm2-MdmX conf 56.5* and FLuc counter 15.2.
For CC(C)(C)OC(=O)N1CCC(Cc2cc(-c3cccnc3)no2)(C(=O)O)CC1 the results were Calb FLC -1.6, SKKanGAS inh 3.6, Mdm2 MdmX PPI -9.0, Beta apoptosis -11.5, CSC inhib 6.7 and T cruzi inh -19.1.
For Clc1cccc(Cl)c1/C=C/c1nc2ccccc2[nH]1 the results were Calb FLC 47.8, SKKanGAS inh 2.2, Mdm2 MdmX PPI -171.9, Beta apoptosis 12.9, CSC inhib -1.6 and T cruzi inh 38.6.
For C[C@H]1CN([C@@H](C)CO)C(=O)c2cc(NC(=O)C3CCCCC3)ccc2O[C@H]1CN(C)S(=O)(=O)c1ccccc1 the results were Mdm2 MdmX PPI -11.1, Beta apoptosis -3.2 and CSC inhib -6.4.
`O=C(NNc1nc2ccccc2s1)c1ccc(F)cc1` gave Calb FLC 0.3, SKKanGAS inh -0.8, Mdm2 MdmX PPI -8.1, Beta apoptosis 14.7, CSC inhib 20.6 and T cruzi inh 1.7.
`Cc1ccc2sc(N(CCCN(C)C)C(=O)c3ccc(S(=O)(=O)N4CCCCCC4)cc3)nc2c1C` gave Calb FLC -8.0, SKKanGAS inh -3.7, Mdm2 MdmX PPI 62.6*, CSC inhib 77.1*, T cruzi inh 56.6*, Mdm2-MdmX conf 36.5 and FLuc counter 88.6*.
Screening CCOc1ccccc1-n1c(SCC(=O)Nc2ccc(CC)cc2)nc2n[nH]c(C)c2c1=N returned Calb FLC -1.7, SKKanGAS inh 21.4, Mdm2 MdmX PPI 93.0*, Beta apoptosis 13.1, CSC inhib 0.3, T cruzi inh 35.7 and Mdm2-MdmX conf 10.8.
COCCCNC(=O)C[C@H]1C[C@H](C(=O)N2CCCCC2)[C@@]2(CCc3ccccc3)c3[nH]c4cc(CCC(=O)N(C)C)ccc4c3CCN2C1=O was read as Mdm2 MdmX PPI 26.0.
`N#CC1(NC(=O)Cn2ncc(Cl)c(Cl)c2=O)CCCCC1` gave SKKanGAS inh -12.2, Mdm2 MdmX PPI 98.0*, Beta apoptosis -13.1, CSC inhib -9.1, T cruzi inh 62.7*, Mdm2-MdmX conf 83.1* and FLuc counter 29.6.
For Cc1ccc(OCCC(=O)OCC(=O)Nc2ccccc2)cc1 the results were Calb FLC -3.8, SKKanGAS inh 8.9, Mdm2 MdmX PPI 11.5, Beta apoptosis -8.8, CSC inhib -8.7 and T cruzi inh -6.3.
`Cc1cc(C(=O)CSc2nnc3ccccn23)c(C)n1-c1ccccc1` gave Calb FLC 5.1, SKKanGAS inh -3.8, Mdm2 MdmX PPI 81.6*, Beta apoptosis 0.7, CSC inhib -7.6, T cruzi inh 13.7, Mdm2-MdmX conf 85.9* and FLuc counter 29.6.
Screening CCC/C(C#Cc1ccc(N(C)C)cc1)=C1/c2ccccc2C(=O)N1c1ccccc1 returned Mdm2 MdmX PPI 50.6*, Beta apoptosis 47.5, CSC inhib 42.3 and Mdm2-MdmX conf 7.8.
For Cc1nnc2c3ccccc3c(Cl)nn12 the results were Calb FLC -3.2, SKKanGAS inh 11.4, Mdm2 MdmX PPI 7.3, Beta apoptosis -4.3, CSC inhib 2.2 and T cruzi inh -12.1.
Screening NC(=NCCCCCCN=C(N)/N=C(\N)Nc1ccc(Cl)cc1)/N=C(\N)Nc1ccc(Cl)cc1 returned Calb FLC 105.7*, SKKanGAS inh 102.6*, Mdm2 MdmX PPI 90.5*, Beta apoptosis 119.7*, CSC inhib 78.2*!, T cruzi inh 55.8*!, Mdm2-MdmX conf 66.1* and FLuc counter 56.8*.
`Cc1ccc(O)c(C(=O)c2cnc3c(c2)CN(CCC(C)C)C(=O)N3)c1` gave Calb FLC 3.6, SKKanGAS inh -0.7, Mdm2 MdmX PPI 54.5*, Beta apoptosis 16.1, CSC inhib 26.6, T cruzi inh 4.0 and Mdm2-MdmX conf 23.4.
For O=C(Nc1ccc(F)cc1)C(=O)c1c(O)[nH]c2ccc([N+](=O)[O-])cc12 the results were Calb FLC 1.6, SKKanGAS inh -1.5, Mdm2 MdmX PPI -27.8, Beta apoptosis -0.4, CSC inhib -1.3 and T cruzi inh -30.6.
`Nc1nc(-c2ccc(Cl)cc2)nc(-c2ccc(Cl)cc2)n1` gave Calb FLC 4.5, SKKanGAS inh -2.4, Mdm2 MdmX PPI 57.1*, Beta apoptosis -4.3, CSC inhib 24.6, T cruzi inh -1.6, Mdm2-MdmX conf 40.4* and FLuc counter 61.3*.
Cc1ccc(S(=O)(=O)c2c(N)n(CCCN(C)C)c3nc4ccccc4nc23)cc1 was read as Calb FLC 12.6, SKKanGAS inh 4.5, Mdm2 MdmX PPI 54.0*, T cruzi inh 21.4 and Mdm2-MdmX conf 10.7.
Screening O=C(Cc1ccc([N+](=O)[O-])cc1)Nc1nnc(C2CC2)s1 returned Calb FLC 0.4, SKKanGAS inh -0.8, Mdm2 MdmX PPI 14.8, Beta apoptosis -8.4, CSC inhib -4.9 and T cruzi inh 12.1.
